Measurements reported in ChEMBL document CHEMBL4052615, “Discovery of 4-amino-3-arylsulfoquinolines, a novel non-acetylenic chemotype of metabotropic glutamate 5 (mGlu5) receptor negative allosteric modulators” (Eur J Med Chem, 2017).
≈ marks a conversion by molar mass, not a printed value. Calls of active or inactive are those of the source. The calls are words filed in the database; no cut-off is given here.

How the values were obtained:
[1] = molecular target: T1, Metabotropic glutamate receptor 5 (Homo sapiens, UniProt P41594); experiment: Displacement of [3H]M-MPEP from mGluR5 (unknown origin) measured after 60 mins
In short: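 The [³H]M-MPEP competition used rat cortical membranes or human mGlu5a A18 cell membranes in Tris pH 7.6 buffer with MgCl₂ and CaCl₂, 60 min at 25°C. Curves were generally 7 concentrations in duplicate or triplicate. IC50 was converted to Ki by Cheng–Prusoff, with Kd from a Scatchard plot. Non-specific binding was defined with M-MPEP.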
Target sequence in this assay (P41594 whole entry): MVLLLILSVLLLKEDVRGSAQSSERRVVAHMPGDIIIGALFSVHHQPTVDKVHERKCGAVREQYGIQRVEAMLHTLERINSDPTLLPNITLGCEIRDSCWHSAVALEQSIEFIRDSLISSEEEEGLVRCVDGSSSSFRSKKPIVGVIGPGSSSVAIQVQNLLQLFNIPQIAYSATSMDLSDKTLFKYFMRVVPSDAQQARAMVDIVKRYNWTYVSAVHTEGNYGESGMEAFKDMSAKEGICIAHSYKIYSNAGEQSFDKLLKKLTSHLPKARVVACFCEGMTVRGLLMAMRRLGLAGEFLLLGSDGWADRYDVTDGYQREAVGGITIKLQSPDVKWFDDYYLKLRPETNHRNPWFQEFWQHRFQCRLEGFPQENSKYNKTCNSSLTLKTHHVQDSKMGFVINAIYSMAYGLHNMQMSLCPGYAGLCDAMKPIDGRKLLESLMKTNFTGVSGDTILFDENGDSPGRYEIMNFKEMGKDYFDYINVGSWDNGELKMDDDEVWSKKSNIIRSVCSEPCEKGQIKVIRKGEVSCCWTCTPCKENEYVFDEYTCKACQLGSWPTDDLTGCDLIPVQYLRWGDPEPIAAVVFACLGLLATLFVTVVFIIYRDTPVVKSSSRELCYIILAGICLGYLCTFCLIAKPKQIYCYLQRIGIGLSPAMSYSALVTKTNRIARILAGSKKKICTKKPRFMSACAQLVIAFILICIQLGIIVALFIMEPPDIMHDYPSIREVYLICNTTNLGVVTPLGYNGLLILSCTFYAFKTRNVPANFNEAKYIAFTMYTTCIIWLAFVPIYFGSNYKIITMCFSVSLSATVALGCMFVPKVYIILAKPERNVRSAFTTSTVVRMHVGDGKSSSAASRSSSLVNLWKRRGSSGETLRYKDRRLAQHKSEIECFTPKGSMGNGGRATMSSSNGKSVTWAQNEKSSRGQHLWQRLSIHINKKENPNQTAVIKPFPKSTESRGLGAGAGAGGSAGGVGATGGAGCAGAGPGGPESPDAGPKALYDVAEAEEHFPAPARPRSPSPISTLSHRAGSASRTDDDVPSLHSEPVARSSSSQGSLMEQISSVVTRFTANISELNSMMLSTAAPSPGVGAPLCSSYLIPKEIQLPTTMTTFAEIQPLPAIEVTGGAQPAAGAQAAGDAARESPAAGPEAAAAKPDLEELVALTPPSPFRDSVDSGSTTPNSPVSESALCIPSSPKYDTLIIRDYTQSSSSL

[2] = Drug level in blood of rat at 10 mg/kg, ip at 40 mins post dose; format: ADME, organism-based; details: read-out: Drug uptake
[3] = molecular target: T1, Metabotropic glutamate receptor 5; experiment: Displacement of [3H]M-MPEP from mGluR5 (unknown origin) at 1 uM measured after 60 mins relative to control
In short: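 Rat cerebrocortical membranes or membranes from A18 cells expressing human mGlu5a, incubated with [³H]M-MPEP and test compound at 1 µM in 50 mM Tris pH 7.6 with 2 mM MgCl₂ and 2 mM CaCl₂, 60 min at 25°C. Non-specific binding was taken with […]. Result is % displacement, run in duplicate or triplicate.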
Target sequence in this assay (P41594 21-1212 limits assumed): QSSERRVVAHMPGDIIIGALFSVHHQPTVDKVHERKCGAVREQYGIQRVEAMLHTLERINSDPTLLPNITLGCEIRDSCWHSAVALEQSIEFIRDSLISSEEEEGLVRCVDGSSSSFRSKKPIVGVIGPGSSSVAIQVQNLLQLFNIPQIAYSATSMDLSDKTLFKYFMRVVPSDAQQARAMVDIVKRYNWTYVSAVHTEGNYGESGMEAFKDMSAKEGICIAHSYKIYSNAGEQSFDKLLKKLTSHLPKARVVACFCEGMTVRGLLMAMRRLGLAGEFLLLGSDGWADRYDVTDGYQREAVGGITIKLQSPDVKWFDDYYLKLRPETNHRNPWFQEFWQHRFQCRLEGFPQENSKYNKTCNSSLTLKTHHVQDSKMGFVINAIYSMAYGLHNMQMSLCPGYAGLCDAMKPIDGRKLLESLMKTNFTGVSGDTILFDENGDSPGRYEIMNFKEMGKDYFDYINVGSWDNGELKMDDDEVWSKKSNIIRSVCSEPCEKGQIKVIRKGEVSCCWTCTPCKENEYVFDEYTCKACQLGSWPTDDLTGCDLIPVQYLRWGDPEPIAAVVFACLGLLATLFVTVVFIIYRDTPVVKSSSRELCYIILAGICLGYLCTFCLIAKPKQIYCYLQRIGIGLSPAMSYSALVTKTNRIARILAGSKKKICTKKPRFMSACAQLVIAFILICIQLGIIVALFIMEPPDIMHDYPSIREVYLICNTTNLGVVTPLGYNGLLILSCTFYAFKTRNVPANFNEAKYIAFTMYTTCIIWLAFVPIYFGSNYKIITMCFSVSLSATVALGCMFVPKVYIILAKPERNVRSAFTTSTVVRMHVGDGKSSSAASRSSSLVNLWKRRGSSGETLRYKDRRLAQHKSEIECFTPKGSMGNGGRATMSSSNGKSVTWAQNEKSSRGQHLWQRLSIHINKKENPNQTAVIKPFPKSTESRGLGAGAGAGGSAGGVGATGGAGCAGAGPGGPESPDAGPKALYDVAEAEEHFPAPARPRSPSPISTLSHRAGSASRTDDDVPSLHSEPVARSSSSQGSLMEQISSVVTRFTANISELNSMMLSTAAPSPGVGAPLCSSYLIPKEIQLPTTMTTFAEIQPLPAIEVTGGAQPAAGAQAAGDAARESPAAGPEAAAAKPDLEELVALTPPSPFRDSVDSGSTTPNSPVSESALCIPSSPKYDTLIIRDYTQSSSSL

[4] = system: Rattus norvegicus; experiment: Anxiolytic activity in ip dosed rat assessed as increase in water drinking time during punished period by Vogel punished drinking conflict test; format: functional; details: read-out: MED
In short: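 Rats were water-deprived 48 h. On test day, compound was given i.p. in 5% Tween/distilled water at 1, 3 or 10 mg/kg, n=8 per dose. A 30-s unpunished drinking period followed. Comparison to vehicle was by ANOVA with Duncan post-hoc, giving MED.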

[5] = Aqueous solubility of the compound in water; format: physicochemical
[6] = molecular target: Metabotropic glutamate receptor 1 (Homo sapiens) (UniProt Q13255); experiment: Activity at mGluR1 (unknown origin)
Metabotropic glutamate receptor 1 (Homo sapiens), sequence (Q13255 19-1194 limits assumed): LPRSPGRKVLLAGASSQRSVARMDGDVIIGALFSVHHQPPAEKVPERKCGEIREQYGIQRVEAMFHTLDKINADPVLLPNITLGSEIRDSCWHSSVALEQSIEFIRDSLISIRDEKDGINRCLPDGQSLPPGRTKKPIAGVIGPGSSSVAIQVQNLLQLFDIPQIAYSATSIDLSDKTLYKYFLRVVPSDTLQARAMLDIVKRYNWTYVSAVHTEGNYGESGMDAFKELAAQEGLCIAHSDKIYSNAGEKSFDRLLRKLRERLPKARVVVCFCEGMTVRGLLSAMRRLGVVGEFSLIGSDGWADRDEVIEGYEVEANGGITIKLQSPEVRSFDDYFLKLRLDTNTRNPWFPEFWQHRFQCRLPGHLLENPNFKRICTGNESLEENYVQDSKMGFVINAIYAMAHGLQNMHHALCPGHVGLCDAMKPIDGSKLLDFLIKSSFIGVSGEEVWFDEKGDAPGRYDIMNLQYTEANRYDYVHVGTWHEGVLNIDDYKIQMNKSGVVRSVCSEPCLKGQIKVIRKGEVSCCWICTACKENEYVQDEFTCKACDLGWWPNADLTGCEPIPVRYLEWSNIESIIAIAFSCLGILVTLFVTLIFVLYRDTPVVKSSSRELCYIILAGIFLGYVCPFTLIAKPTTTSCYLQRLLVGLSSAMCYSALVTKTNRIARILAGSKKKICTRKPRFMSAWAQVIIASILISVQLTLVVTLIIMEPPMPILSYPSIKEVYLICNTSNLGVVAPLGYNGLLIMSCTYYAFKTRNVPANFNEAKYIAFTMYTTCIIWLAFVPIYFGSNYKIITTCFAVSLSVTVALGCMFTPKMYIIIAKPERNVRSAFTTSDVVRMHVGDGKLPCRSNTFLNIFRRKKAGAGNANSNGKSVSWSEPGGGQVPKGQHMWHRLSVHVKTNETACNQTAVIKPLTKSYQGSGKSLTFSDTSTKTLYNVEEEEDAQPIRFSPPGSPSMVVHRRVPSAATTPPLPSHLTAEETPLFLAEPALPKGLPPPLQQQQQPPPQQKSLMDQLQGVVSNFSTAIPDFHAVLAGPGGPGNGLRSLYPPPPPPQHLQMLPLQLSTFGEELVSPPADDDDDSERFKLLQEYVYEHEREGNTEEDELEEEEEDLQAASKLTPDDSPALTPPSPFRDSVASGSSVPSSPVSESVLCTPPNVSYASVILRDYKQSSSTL

`CC1CCN(c2c(S(=O)(=O)c3ccc(Cl)c(Cl)c3)cnc3ccc(F)cc23)CC1` showed a Ki [1] of 0.0556 µM, a concentration at 40 min [2] of 46 ng/mL and an inhibition [3] of 91%. The minimal effective dose [4] was 30 mg/kg and the solubility [5] was less than 3 µM.
In the case of `Cc1ccc(S(=O)(=O)c2cnc3ccccc3c2NCc2ccccc2)cc1`, the Ki [1] is reported as 0.198 µM and the inhibition [3] is reported as 73.5%.
With `Cc1ccc2ncc(S(=O)(=O)c3cccc(F)c3)c(N3CCC(C)CC3)c2c1` the inhibition [3] was 94% and the solubility [5] was less than 3 µM.
In the case of `O=S(=O)(c1ccccc1)c1cnc2ccccc2c1N1CCCCCC1`, the Ki [1] is reported as 0.31 µM and the inhibition [3] is reported as 79.9%.
In the case of `O=S(=O)(c1ccccc1)c1cnc2ccccc2c1N1CCCCC1`, the Ki [1] is reported as 0.307 µM and the inhibition [3] is reported as 71.4%.
Work on `N#Cc1cc(F)cc(S(=O)(=O)c2cnc3cc(Cl)ccc3c2N2CCC(CO)CC2)c1` yielded a Ki [1] of 0.0241 µM, a concentration at 40 min [2] of 608 ng/mL and a minimal effective dose [4] greater than 10 mg/kg. It also gave a solubility [5] of 15 to 45 µM (≈ 6.9 to 20.7 µg/mL).
Work on `CC1CCN(c2c(S(=O)(=O)c3ccc(Cl)cc3)cnc3ccc(Cl)cc23)CC1` yielded a Ki [1] of 0.435 µM and an inhibition [3] of 92%.
In the case of `CCN(CC)c1c(S(=O)(=O)c2ccc(C)cc2)cnc2ccccc12`, the Ki [1] is reported as 0.201 µM and the inhibition [3] is reported as 78.3%.
Molecule `O=S(=O)(c1cccc(Cl)c1)c1cnc2cc(Cl)ccc2c1N1CCC(CO)CC1` has a Ki [1] of 0.0309 µM, a concentration at 40 min [2] of 193 ng/mL and a minimal effective dose [4] of 10 mg/kg. For the same molecule, the solubility [5] was 15 to 45 µM (≈ 6.77 to 20.3 µg/mL).
Work on `CC1CCN(c2c(S(=O)(=O)c3ccccc3)cnc3ccccc23)CC1` yielded a Ki [1] of 0.108 µM and an inhibition [3] of 89.2%.
In the case of `CC1CCN(c2c(S(=O)(=O)c3cc(F)cc(F)c3)cnc3cc(Cl)ccc23)CC1`, the Ki [1] is reported as 0.0682 µM and the inhibition [3] is reported as 94%.
In the case of `Cc1ccc(S(=O)(=O)c2cnc3ccccc3c2N2CCOCC2)cc1C`, the Activity [6] is reported as “inactive”.
With `COc1ccc2ncc(S(=O)(=O)c3ccc(C)cc3)c(N3CCC(C)CC3)c2c1` the inhibition [3] was 90%.
`Cc1ccc(S(=O)(=O)c2cnc3c(F)cccc3c2N2CCC(C)CC2)cc1F` showed an inhibition [3] of 93%.
`CC1CCN(c2c(S(=O)(=O)c3cccc(F)c3)cnc3ccc(F)cc23)CC1` showed an inhibition [3] of 76%.
`CC1CCN(c2c(S(=O)(=O)c3ccc(Cl)c(Cl)c3)cnc3ccc(Cl)cc23)CC1` showed a Ki [1] of 0.103 µM, a concentration at 40 min [2] of 55 ng/mL and an inhibition [3] of 86%. For the same molecule, the minimal effective dose [4] was greater than 30 mg/kg and the solubility [5] was less than 3 µM.
For `O=S(=O)(c1cc(F)cc(F)c1)c1cnc2c(F)cccc2c1N1CCOCC1`, the inhibition [3] was 52%.
For `O=S(=O)(c1cccc(F)c1)c1cnc2ccc(F)cc2c1N1CCOCC1`, the inhibition [3] was 0%.
`Cc1ccc2ncc(S(=O)(=O)c3cc(Cl)cc(Cl)c3)c(N3CCOCC3)c2c1` showed an inhibition [3] of 70%.
Work on `CC1CCN(c2c(S(=O)(=O)c3ccc(C#N)cc3)cnc3ccc(F)cc23)CC1` yielded an inhibition [3] of 75%.
For `O=S(=O)(c1ccc(F)c(F)c1)c1cnc2ccc(Cl)cc2c1N1CCOCC1`, the inhibition [3] was 2%.
With `O=S(=O)(c1cc(Cl)cc(Cl)c1)c1cnc2ccc(Cl)cc2c1N1CCOCC1` the inhibition [3] was 14%.
Molecule `COc1cccc(S(=O)(=O)c2cnc3cc(Cl)ccc3c2N2CCC(C)CC2)c1` has an inhibition [3] of 93%.
`Cc1ccc(S(=O)(=O)c2cnc3ccc(F)cc3c2N2CCOCC2)cc1F` showed an inhibition [3] of 28%.
With `O=S(=O)(c1ccccc1)c1cnc2ccc(Cl)cc2c1N1CCOCC1` the inhibition [3] was 18%.
Work on `O=S(=O)(c1ccc(Cl)c(Cl)c1)c1cnc2cc(Cl)ccc2c1N1CCOCC1` yielded an inhibition [3] of 86%.
Molecule `CC1CCN(c2c(S(=O)(=O)c3ccc(F)cc3)cnc3c(F)cccc23)CC1` has an inhibition [3] of 26%.
Molecule `COc1ccc2ncc(S(=O)(=O)c3ccc(Cl)cc3)c(N3CCOCC3)c2c1` has an inhibition [3] of 93%.
`CC1CCN(c2c(S(=O)(=O)c3cccc(Cl)c3)cnc3ccc(F)cc23)CC1` showed an inhibition [3] of 92%.
